# Experiments:
# CYP2C8 = details: recombinant human CYPs; cited from earlier work
# CYP2C19 = details: recombinant human CYPs; cited from earlier work
# CYP1A2 = details: recombinant human CYPs; cited from earlier work
# [1] = cited from earlier work
# [2] = preclinical data; ref data on file; Millennium Pharmaceuticals, Inc.; cited from earlier work
# [3] = cited from earlier work; remark: listed apart in the source
# [4] = Part 2 safety: treatment-emergent adverse events, labs, vital signs, ECG; assay type: in vivo, human
# How it was run: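 Part 2 had 12 healthy adults. They received a single fasted oral 160 mg dose of the test compound, then rifampin 600 mg once daily, with a 7-day lead-in before coadministration and 6 days of continued dosing afterwards. TEAEs were recorded through 30 days after the last test-compound dose, coded with MedDRA v22.0 and graded by NCI CTCAE v5. Vital signs, hematology/chemistry/urinalysis and 12-lead ECG were also assessed. All were summarised descriptively.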
# CYP2D6 = details: recombinant human CYPs; cited from earlier work
# CYP3A4/5 = details: recombinant human CYPs; cited from earlier work
# CYP2C9 = details: recombinant human CYPs; cited from earlier work
# [5] = Part 1 safety: treatment-emergent adverse events, labs, vital signs, ECG; assay type: in vivo, human
# How it was run: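 Part 1 had 12 healthy adults. They received a single fasted oral 20 mg dose of the test compound, then itraconazole oral solution 200 mg once daily for 14 days, with the test compound coadministered. TEAEs were recorded through 30 days after the last test-compound dose, coded with MedDRA v22.0 and graded by NCI CTCAE v5. Vital signs, hematology/chemistry/urinalysis and 12-lead ECG were also assessed. All were summarised descriptively.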
# CYP2B6 = details: recombinant human CYPs; cited from earlier work
# [6] = Part 1: mobocertinib-itraconazole DDI study, plasma PK; assay type: in vivo, human; details: for AUC(0-inf) / Cmax / half-life: human, plasma, oral; for AUC(0-inf): AUC0-∞; for half-life: t½; for AUC0-∞, Geometric LS Mean Ratio (90%CI) (Test/Reference) / Cmax, Geometric LS Mean Ratio (90%CI) (Test/Reference): mobocertinib 20 mg + itraconazole vs mobocertinib alone
# How it was run: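 Nonsmoking adults aged 18–55 (n = 12) took a single oral capsule dose of 20 mg fasted, with a meal at least 4 h postdose. This was repeated with itraconazole solution 200 mg once daily on an empty stomach over 14 days, after a 4-day lead-in. Plasma was sampled predose to 168 h, adding 192 and 240 h with itraconazole. Parent and two metabolites were measured by LC-MS/MS (LLOQ 0.100 ng/mL). Analysis was noncompartmental, with ln-transformed geometric LSM ratios and 90% CI.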
# [7] = Part 2: mobocertinib-rifampin DDI study, plasma PK; assay type: in vivo, human
# [8] = Mobocertinib 160 mg + Rifampin, part 2
# [9] = Mobocertinib 160 mg Alone, part 2
# [10] = Mobocertinib 20 mg + Itraconazole, part 1
# [11] = Mobocertinib 20 mg Alone, part 1
# [12] = 20 mg, Arithmetic Means (SD), mobocertinib 20 mg alone (reference), footnote a: mean (%CV)
# [13] = 20 mg, Geometric Means (%CV), mobocertinib 20 mg alone (reference)
# [14] = Arithmetic Means (SD), mobocertinib 20 mg + itraconazole 200 mg once daily (test), footnote a: mean (%CV)
# [15] = Geometric Means (%CV), mobocertinib 20 mg + itraconazole 200 mg once daily (test)
# [16] = itraconazole and mobocertinib 20 mg vs mobocertinib alone
# [17] = itraconazole plus mobocertinib 20 mg vs mobocertinib alone
# [18] = mobocertinib 160 mg + rifampin vs mobocertinib alone
# [19] = rifampin plus mobocertinib 160 mg
compound,measurement,setting,value
C=CC(=O)Nc1cc(Nc2ncc(C(=O)OC(C)C)c(-c3cn(C)c4ccccc34)n2)c(OC)cc1N(C)CCN(C)C [Mobocertinib],Percent contribution of enzyme to metabolism,CYP2C8,< 2%
same,Percent contribution of enzyme to metabolism,CYP2C19,< 2%
same,Percent contribution of enzyme to metabolism,CYP1A2,< 2%
same,Effect of a low-fat meal on absorption,[1],no apparent effect
same,Excreted unchanged in urine,[1]; renal elimination,< 1.2%
same,Mean half-life,"[1]; single oral doses, healthy volunteers",20 h
same,Mutagenicity / genotoxicity,[2],neither mutagenic nor genotoxic
same,Accumulation of systemic exposure after repeat dosing,"[3]; 20 to 120 mg once daily, patients with NSCLC",moderate accumulation
same,Recommended phase 2 dose,"[3]; dose escalation, patients with NSCLC",160 mg once daily
same,Dose proportionality of Cmax and AUC0-24,[3]; dose range 5 to 180 mg once daily,increased in a dose‐proportional manner
same,Median tmax,"[3]; once-daily administration, patients with NSCLC",4 hours postdose
same,TEAE: Back pain,[4]; [8],1 (8) n (%)
same,TEAE: Chest discomfort,[4]; [8],2 (17) n (%)
same,TEAE: Diarrhea,[4]; [8],3 (25) n (%)
same,TEAE: Dry skin,[4]; [8],0 n (%)
same,TEAE: Dry throat,[4]; [8],0 n (%)
same,TEAE: Headache,[4]; [8],2 (17) n (%)
same,TEAE: Nausea,[4]; [8],2 (17) n (%)
same,TEAE: Oropharyngeal pain,[4]; [8],2 (17) n (%)
same,TEAE: Pruritus,[4]; [8],2 (17) n (%)
same,TEAE: Pruritus generalized,[4]; [8],0 n (%)
same,TEAE: Rash,[4]; [8],2 (17) n (%)
same,Volunteers with TEAEs,[4]; [8],10 (83) n (%)
same,Volunteers without TEAEs,[4]; [8],2 (17) n (%)
same,TEAE: Back pain,[4]; [9],1 (8) n (%)
same,TEAE: Chest discomfort,[4]; [9],0 n (%)
same,TEAE: Diarrhea,[4]; [9],2 (17) n (%)
same,TEAE: Dry skin,[4]; [9],3 (25) n (%)
same,TEAE: Dry throat,[4]; [9],2 (17) n (%)
same,TEAE: Headache,[4]; [9],1 (8) n (%)
same,TEAE: Nausea,[4]; [9],1 (8) n (%)
same,TEAE: Oropharyngeal pain,[4]; [9],0 n (%)
same,TEAE: Pruritus,[4]; [9],0 n (%)
same,TEAE: Pruritus generalized,[4]; [9],2 (17) n (%)
same,TEAE: Rash,[4]; [9],0 n (%)
same,Volunteers with TEAEs,[4]; [9],9 (75) n (%)
same,Volunteers without TEAEs,[4]; [9],3 (25) n (%)
same,TEAE: Back pain,[4]; Part 2 Overall,2 (17) n (%)
same,TEAE: Chest discomfort,[4]; Part 2 Overall,2 (17) n (%)
same,TEAE: Diarrhea,[4]; Part 2 Overall,4 (33) n (%)
same,TEAE: Dry skin,[4]; Part 2 Overall,3 (25) n (%)
same,TEAE: Dry throat,[4]; Part 2 Overall,2 (17) n (%)
same,TEAE: Headache,[4]; Part 2 Overall,3 (25) n (%)
same,TEAE: Nausea,[4]; Part 2 Overall,3 (25) n (%)
same,TEAE: Oropharyngeal pain,[4]; Part 2 Overall,2 (17) n (%)
same,TEAE: Pruritus,[4]; Part 2 Overall,2 (17) n (%)
same,TEAE: Pruritus generalized,[4]; Part 2 Overall,2 (17) n (%)
same,TEAE: Rash,[4]; Part 2 Overall,2 (17) n (%)
same,Volunteers with TEAEs,[4]; Part 2 Overall,11 (92) n (%)
same,Volunteers without TEAEs,[4]; Part 2 Overall,1 (8) n (%)
same,"Changes in laboratory parameters, vital signs, or ECGs",[4]; part 2,no apparent or consistent treatment‐related changes
same,"Deaths, serious TEAEs, discontinuations",[4]; part 2,"No deaths, serious TEAEs, or discontinuations"
same,Tolerability,"[4]; single oral dose 160 mg with rifampin, healthy volunteers",generally well tolerated
same,Percent contribution of enzyme to metabolism,CYP2D6,< 2%
same,Percent contribution of enzyme to metabolism,CYP3A4/5,> 90%
same,Percent contribution of enzyme to metabolism,CYP2C9,< 2%
same,TEAE: Back pain,[5]; [10],1 (8) n (%)
same,TEAE: Chest discomfort,[5]; [10],0 n (%)
same,TEAE: Diarrhea,[5]; [10],2 (17) n (%)
same,TEAE: Dry skin,[5]; [10],0 n (%)
same,TEAE: Dry throat,[5]; [10],0 n (%)
same,TEAE: Headache,[5]; [10],1 (8) n (%)
same,TEAE: Nausea,[5]; [10],0 n (%)
same,TEAE: Oropharyngeal pain,[5]; [10],0 n (%)
same,TEAE: Pruritus,[5]; [10],0 n (%)
same,TEAE: Pruritus generalized,[5]; [10],0 n (%)
same,TEAE: Rash,[5]; [10],0 n (%)
same,Volunteers with TEAEs,[5]; [10],4 (33) n (%)
same,Volunteers without TEAEs,[5]; [10],8 (67) n (%)
same,TEAE: Back pain,[5]; [11],0 n (%)
same,TEAE: Chest discomfort,[5]; [11],0 n (%)
same,TEAE: Diarrhea,[5]; [11],0 n (%)
same,TEAE: Dry skin,[5]; [11],1 (8) n (%)
same,TEAE: Dry throat,[5]; [11],0 n (%)
same,TEAE: Headache,[5]; [11],0 n (%)
same,TEAE: Nausea,[5]; [11],0 n (%)
same,TEAE: Oropharyngeal pain,[5]; [11],0 n (%)
same,TEAE: Pruritus,[5]; [11],0 n (%)
same,TEAE: Pruritus generalized,[5]; [11],0 n (%)
same,TEAE: Rash,[5]; [11],0 n (%)
same,Volunteers with TEAEs,[5]; [11],1 (8) n (%)
same,Volunteers without TEAEs,[5]; [11],11 (92) n (%)
same,TEAE: Back pain,[5]; Part 1 Overall,1 (8) n (%)
same,TEAE: Chest discomfort,[5]; Part 1 Overall,0 n (%)
same,TEAE: Diarrhea,[5]; Part 1 Overall,2 (17) n (%)
same,TEAE: Dry skin,[5]; Part 1 Overall,1 (8) n (%)
same,TEAE: Dry throat,[5]; Part 1 Overall,0 n (%)
same,TEAE: Headache,[5]; Part 1 Overall,1 (8) n (%)
same,TEAE: Nausea,[5]; Part 1 Overall,0 n (%)
same,TEAE: Oropharyngeal pain,[5]; Part 1 Overall,0 n (%)
same,TEAE: Pruritus,[5]; Part 1 Overall,0 n (%)
same,TEAE: Pruritus generalized,[5]; Part 1 Overall,0 n (%)
same,TEAE: Rash,[5]; Part 1 Overall,0 n (%)
same,Volunteers with TEAEs,[5]; Part 1 Overall,5 (42) n (%)
same,Volunteers without TEAEs,[5]; Part 1 Overall,7 (58) n (%)
same,"Changes in laboratory parameters, vital signs, or ECGs",[5]; part 1,no apparent or consistent treatment‐related changes
same,"Deaths, serious TEAEs, discontinuations",[5]; part 1,"No deaths, serious TEAEs, or discontinuations"
same,Tolerability,"[5]; single oral dose 20 mg with itraconazole, healthy volunteers",generally well tolerated
same,Percent contribution of enzyme to metabolism,CYP2B6,< 2%
same,AUC(0-inf),[6]; [12],113 ng·h/mL
same,AUC(0-inf),[6]; [13],106 ng·h/mL
same,Cmax,[6]; [12],5.78 ng/mL
same,Cmax,[6]; [13],5.52 ng/mL
same,half-life,[6]; [12],21.5 h
same,half-life,[6]; [13],21.2 h
same,AUC(0-inf),[6]; [14],907 ng·h/mL
same,AUC(0-inf),[6]; [15],892 ng·h/mL
same,Cmax,[6]; [14],21.5 ng/mL
same,Cmax,[6]; [15],21.1 ng/mL
same,half-life,[6]; [14],54.7 h
same,half-life,[6]; [15],53.9 h
same,Increase in plasma AUC0-∞,[6]; [16],743%
same,Increase in plasma Cmax,[6]; [16],≈ 283%
same,Increase in geometric mean t½,[6]; [17],154%
same,Median tmax reached later,[6]; [17],2 h
same,"AUC0-∞, Geometric LS Mean Ratio (90%CI) (Test/Reference)",[6],8.43 (7.02‐10.12)
same,"Cmax, Geometric LS Mean Ratio (90%CI) (Test/Reference)",[6],3.83 (3.25‐4.50)
same,"AUC0-∞, Geometric LS Mean Ratio (90%CI) (Test/Reference)",[6]; listed as mobocertinib,8.43
same,"Cmax, Geometric LS Mean Ratio (90%CI) (Test/Reference)",[6]; listed as mobocertinib,3.83
same,"AUC0-∞, Geometric LS Mean Ratio (90%CI) (Test/Reference)",[7]; [18],0.04 (0.03‐0.05)
same,"Cmax, Geometric LS Mean Ratio (90%CI) (Test/Reference)",[7]; [18],0.05 (0.04‐0.07)
same,"AUC0-∞, Geometric LS Mean Ratio (90%CI) (Test/Reference)","[7]; mobocertinib 160 mg + rifampin vs mobocertinib alone, listed as mobocertinib",0.04
same,Plasma AUC0-∞ as % of value following mobocertinib alone,[7]; [19],~4%
same,Plasma Cmax as % of value following mobocertinib alone,[7]; [19],approximately 5%
same,Reduction in geometric mean t½,[7]; rifampin plus mobocertinib 160 mg vs mobocertinib alone,29%
